Reference: ChEMBL document CHEMBL1212806, “Chemoselective small molecules that covalently modify one lysine in a non-enzyme protein in plasma” (Nat Chem Biol, 2010)
The source made the active and inactive calls. The calls are words filed in the database; no cut-off is given here.

Columns and labels:
Homo sapiens = species: Homo sapiens; assay: Binding affinity to TTR K15A mutant tetramer in human plasma assessed as covalent chemoselective amide bond formation with residue-15 of TTR subunit at 7.2 uM after 18 hrs by RP-HPLC analysis; type: cell-free
Transthyretin [1] = molecular target: T1, Transthyretin (Homo sapiens, UniProt P02766); assay: Stabilization of wild-type TTR tetramer assessed as time needed for 95% TTR-compound conjugate formation by C18-RP-HPLC
[2] = Toxicity in human IMR32 cells assessed as reduction of cell viability after 24 hrs by resazurin reduction assay; type: cell-based; details: imr-32, 24 h
Procedure, shortened: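 IMR-32 cells (6,000/well, overnight) were exposed 24 h at 37 °C to compound preincubated 18 h at 37 °C in HBSS without TTR, diluted 1:1 in supplemented Opti-MEM. Viability was read by resazurin fluorescence (Ex/Em 530/590, 1 h), as % of vehicle-treated cells after blank subtraction.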

Transthyretin [3] = molecular target: T1, Transthyretin; assay: Noncovalent binding affinity to TTR K15A mutant T4 site assessed as fibril formation at 7.2 uM after 72 hrs at pH 4.4 by RP-HPLC analysis
Transthyretin [4] = molecular target: T1, Transthyretin; assay: Inhibition of wild type TTR induced cytotoxicity in human IMR32 cells assessed as cell viability after 24 hrs by resazurin reduction assay; type: cell-based; details: IMR-32
Procedure, shortened: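 IMR-32 neuroblastoma cells were seeded at 6,000/well in Opti-MEM with 5% FBS and grown overnight. Cold-purified WT-TTR in HBSS was preincubated 18 h at 37 °C with compound, then diluted 1:1 in supplemented Opti-MEM onto cells. After 24 h at 37 °C, resazurin was added and fluorescence read (Ex/Em 530/590) after 1 h. Results are % of vehicle, blank-subtracted, mean ± SE of 2 experiments, at least triplicate.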

Transthyretin [5] = molecular target: T1, Transthyretin; assay: Noncovalent binding affinity to wild type TTR T4 site assessed as fibril formation at 7.2 uM after 72 hrs at pH 4.4 by RP-HPLC analysis
Transthyretin [6] = molecular target: T1, Transthyretin; assay: Inhibition of wild type TTR amyloidogenesis assessed as fibril formation at 1.8 to 2.7 uM after 120 hrs at pH 4.4 by spectrophotometry relative to untreated control
Transthyretin [7] = molecular target: T1, Transthyretin; assay: Inhibition of wild type TTR amyloidogenesis assessed as inhibition of fibril formation after 72 hrs at pH 4.4 by spectrophotometry relative to untreated control
Transthyretin [8] = molecular target: T1, Transthyretin; assay: Binding affinity to TTR in human plasma at 10.8 uM after 24 hrs RP-HPLC analysis; type: cell-free
Transthyretin [9] = molecular target: T1, Transthyretin; assay: Binding affinity to wild type TTR tetramer in human plasma assessed as covalent chemoselective amide bond formation with Lys15 residue of TTR subunit at 7.2 uM after 18 hrs by RP-HPLC analysis; type: cell-free
[10] = tested on: Transthyretin (Homo sapiens), P02766 [V50M]; assay: Inhibition of TTR V30M mutant amyloidogenesis assessed as fibril formation at 7.2 uM after 72 hrs at pH 4.4 by spectrophotometry relative to untreated control; design: scale not given: the % may be the effect or the level left
Transthyretin [11] = molecular target: T1, Transthyretin; assay: Inhibition of wild type TTR amyloidogenesis assessed as fibril formation at 7.2 uM after 72 hrs at pH 4.4 by spectrophotometry relative to untreated control; design: scale not given: the % may be the effect or the level left
Transthyretin [12] = molecular target: T1, Transthyretin; assay: Inhibition of wild type TTR amyloidogenesis assessed as fibril formation at […] after 72 hrs at pH 4.4 by spectrophotometry relative to untreated control; design: scale not given: the % may be the effect or the level left
Transthyretin [13] = molecular target: T1, Transthyretin; assay: Binding affinity to wild type TTR in human plasma assessed as covalent modification of TTR subunit after 18 hrs by RP-HPLC analysis; type: cell-free
Transthyretin [14] = molecular target: T1, Transthyretin; assay: Stabilization of wild-type TTR tetramer assessed as rate of TTR-compound conjugate formation by C18-RP-HPLC
[15] = tested on: Transthyretin (Homo sapiens), P02766 [V50M]; assay: Inhibition of TTR V30M mutant amyloidogenesis assessed as fibril formation at […] after 72 hrs at pH 4.4 by spectrophotometry relative to untreated control; design: scale not given: the % may be the effect or the level left
Transthyretin [16] = molecular target: T1, Transthyretin; assay: Binding affinity to wild type TTR assessed as induction of benzoylation at Lys15 residue of TTR subunit by LC-MS method
Transthyretin [17] = molecular target: T1, Transthyretin; assay: Binding affinity to wild-type TTR assessed as nonchemoselective conjugation of TTR after 18 hrs by C18-RP-HPLC
[18] = Binding affinity to TTR K15A mutant assessed as nonchemoselective conjugation of TTR after 18 hrs by C18-RP-HPLC

Row | Activity (Homo sapiens) | TIME (Transthyretin [1]) [h] | inhibition (Transthyretin [7]) | Activity (Transthyretin [8]) | Activity (Transthyretin [9]) | Activity [10] [%] | Activity (Transthyretin [11]) [%] | Activity (Transthyretin [12]) [%] | Activity (Transthyretin [13]) [%] | Activity [15] [%] | Activity (Transthyretin [16]) | Activity (Transthyretin [17]) | SMILES | Activity [2] | inhibition (Transthyretin [4]) | further results
1 | inactive | 21.9 |  |  |  |  |  |  |  |  |  |  | Cc1cc(/C=C/c2cccc(C(=O)Oc3ccc(F)cc3)c2)cc(C)c1O | Non-toxic |  | 
2 |  |  | Dose-dependent effect |  |  |  |  |  |  |  |  |  | Cc1cc(/C=C/c2ccccc2)cc(C)c1O | Non-toxic | Dose-dependent effect | Activity (Transthyretin [3]): Active; Activity (Transthyretin [5]): Active; inhibition (Transthyretin [6]): Active
3 | inactive | 0.983 | Dose-dependent effect | Active | Active | 3 | 4 | 21 | 49 | 33 | Active |  | Cc1cc(/C=C/c2cccc(C(=O)Oc3ccccc3[N+](=O)[O-])c2)cc(C)c1O |  |  | T1/2 (Transthyretin [14]): 5 min; IC50 (Transthyretin [7]): 2260 nM
4 |  |  |  |  |  |  |  |  |  |  |  | Active | Cc1cc(/C=C/c2ccc(C(=O)Sc3ccccc3)cc2)cc(C)c1O |  |  | 
5 |  |  |  |  |  |  |  |  |  |  |  | Active | Cc1cc(/C=C/c2ccc(C(=O)Oc3ccc(F)cc3)cc2)cc(C)c1O |  |  | 
6 | inactive | 21.2 | Dose-dependent effect | Active | Active | 3 | 2 | 12 | 36 | 17 | Active |  | O=C(Sc1ccccc1)c1cccc(/C=C/c2cc(Br)c(O)c(Br)c2)c1 |  |  | 
7 |  |  | Dose-dependent effect |  |  |  |  |  |  |  |  |  | Cc1cc(/C=C/c2cccc(C(=O)O)c2)cc(C)c1O | Non-toxic | Dose-dependent effect | Activity (Transthyretin [3]): Active; Activity (Transthyretin [5]): Active; inhibition (Transthyretin [6]): Active; IC50 (Transthyretin [7]): 3070 nM
8 |  |  |  |  |  |  |  |  |  |  |  | Active | Cc1cc(/C=C/c2ccc(C(=O)Oc3ccccc3[N+](=O)[O-])cc2)cc(C)c1O |  |  | Activity [18]: Active
9 | inactive | 1.35 | Dose-dependent effect | Active | Active | 3 | 2 | 16 | 48 | 34 | Active |  | Cc1cc(/C=C/c2cccc(C(=O)Sc3ccccc3)c2)cc(C)c1O | Non-toxic | Dose-dependent effect | T1/2 (Transthyretin [14]): 15 min
